Assay results collected from several papers.
Compare with care: the assays were run in different laboratories.
Target: Protein kinase C epsilon type (PRKCE, Homo sapiens, UniProt Q02156)
Residues used in one study (Q02156 1-737): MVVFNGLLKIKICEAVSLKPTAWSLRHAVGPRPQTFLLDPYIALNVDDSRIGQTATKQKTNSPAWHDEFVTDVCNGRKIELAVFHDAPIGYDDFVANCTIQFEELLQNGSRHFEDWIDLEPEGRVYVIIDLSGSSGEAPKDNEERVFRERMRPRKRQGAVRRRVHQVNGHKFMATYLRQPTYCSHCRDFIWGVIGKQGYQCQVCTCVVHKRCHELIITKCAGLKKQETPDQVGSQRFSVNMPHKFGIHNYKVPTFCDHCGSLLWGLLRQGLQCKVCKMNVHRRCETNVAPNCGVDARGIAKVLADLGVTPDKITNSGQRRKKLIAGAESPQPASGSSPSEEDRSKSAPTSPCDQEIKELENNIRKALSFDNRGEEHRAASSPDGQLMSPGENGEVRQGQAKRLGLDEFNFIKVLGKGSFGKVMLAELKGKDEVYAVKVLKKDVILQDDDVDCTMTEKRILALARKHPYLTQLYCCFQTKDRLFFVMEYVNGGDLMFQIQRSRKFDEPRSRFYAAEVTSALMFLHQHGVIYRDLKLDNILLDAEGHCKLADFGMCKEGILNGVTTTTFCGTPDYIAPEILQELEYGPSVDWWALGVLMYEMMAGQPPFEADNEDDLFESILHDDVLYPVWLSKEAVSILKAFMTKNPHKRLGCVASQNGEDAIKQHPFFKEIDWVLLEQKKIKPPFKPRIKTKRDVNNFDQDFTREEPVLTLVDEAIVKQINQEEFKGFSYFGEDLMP

SMILES	effect on	action	technique	concentration	quantity	value
COc1cc2ncnc(Nc3ccc(Oc4ccccc4)c(C)c3C)c2cc1OC	enzyme activity	inhibitor	–	1 µM	inhibition	-5%
CC(C)(C)c1nc2c(s1)c1nc(N)ncc1c1ccc(NS(=O)(=O)c3c(F)cccc3F)c(F)c12	enzyme activity	inhibitor	radiometric	1 µM	remaining activity	133%
CCCCN(CCCC)C(=O)CN1C[C@@H](c2cc(OC)c3c(c2)OCO3)[C@H](C(=O)O)[C@H]1CC(C)(C)CCC	cell-free assay	–	competition with immobilised ligand	1 µM	remaining binding	100%
CC(C)c1ccc(NC(=O)c2cccs2)c(-c2nc3ccccc3[nH]c2=O)c1	enzyme activity	inhibitor	–	1 µM	activity vs control	109%
O=C(Nc1nccs1)C(c1cc(F)ccc1O)N1Cc2ccccc2C1=O (centres unmarked)	enzyme activity	inhibitor	–	1 µM	inhibition	14%
CN(C)c1ncnc(-c2ccc3nc(Nc4cc(CN5CCN(C(=O)CC(F)(F)F)CC5)ccn4)[nH]c3c2)c1Cl	cell-free assay	–	competition with immobilised ligand	1 µM	remaining binding	100%
CCCS(=O)(=O)Nc1ccc(F)c(C(=O)c2c[nH]c3ncc(-c4ccc(Cl)cc4)cc23)c1F	enzyme activity	inhibitor	–	1 µM	inhibition	< 10%
Cc1ccc(-n2nc(C(C)(C)C)cc2NC(=O)Nc2ccc(OCCN3CCOCC3)c3ccccc23)cc1	enzyme activity	inhibitor	–	10 µM	inhibition	16%
N#CCCc1ccc2c(c1)-c1[nH]c3ccc([N+](=O)[O-])cc3c1CC(=O)N2	cell-free assay	–	–	0.5 µM	remaining signal	95.4%
O=C(Nc1cnn(-c2csc(C(=O)NC3COC3)c2)c1)Nc1ccccc1Cl	enzyme activity	inhibitor	–	5 µM	remaining activity	102%
O=C1Nc2ccc(Cl)cc2C1=Cc1cc(Cl)c(O)c(Cl)c1	cell-free assay	–	–	0.5 µM	remaining signal	100%
Cc1nc(Cc2cccc(C(F)(F)F)c2)sc1-c1ccc(C(N)=O)nc1	cell-free assay	–	competition with immobilised ligand	1 µM	remaining binding	100%
Cc1cc(NC(=O)c2cccc3cc(-c4cccc5[nH]nc(N)c45)ccc23)ccc1F	enzyme activity	inhibitor	–	0.1 µM	activity vs control	84%
CN([C@@H]1CCc2c(CC(=O)O)c3cc(S(C)(=O)=O)ccc3n2C1)S(=O)(=O)c1ccc(F)cc1	cell-free assay	–	competition with immobilised ligand	1 µM	remaining binding	87%
CN1CC(Oc2cnc(C#N)cc2-c2ccn3nc(NC(=O)C4CC4)cc3c2)C1	enzyme activity	inhibitor	–	1 µM	inhibition	6%
Nc1nc(Nc2ccc(S(N)(=O)=O)cc2)nn1C(=O)c1c(F)cccc1F	cell-free assay	–	–	0.5 µM	remaining signal	97.2%
CCOC(=O)c1cc2cc(-c3cc(C(=O)NCc4ccc(C(=O)O)cc4)nn3C)ccc2[nH]1	cell-free assay	–	competition with immobilised ligand	0.1 µM	remaining binding	90%
